This note sets out measurements from ChEMBL document CHEMBL2311381, “Synthesis and biological activity of aminophthalazines and aminopyridazines as novel inhibitors of PGE2 production in cells” (Bioorg Med Chem Lett, 2013).

The nature of data set [1]: Inhibition of IL-1beta-induced PGE2 production in human HCA-7 cells after 72 hrs by EIA. It counts as functional, cell-based. Conditions: HCA-7, 72 h. The gist of the method:
(§1)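 HCA-7 colon cancer cells were grown overnight in DMEM/10% FBS, then serum-starved for 18 h. They were stimulated with 10 ng/ml IL-1β together with compound (DMSO solution) in serum-free medium for 72 h. PGE2 in the supernatant was measured by EIA. Single-concentration screening was at 1 µM, giving % reduction ± SD (n = 3). EC50 values came from increasing concentrations. Celecoxib served as the positive control.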

Data set [2] is described as follows: (§2) Inhibition of IL-1beta-induced PGE2 production in human HCA-7 cells at 1 uM after 72 hrs by EIA. It counts as functional. Conditions: HCA-7, 72 h. The gist of the method: as §1
The target in data set [3] is T1, Prostaglandin G/H synthase 2 (Homo sapiens, UniProt P35354).
T1 sequence (P35354 whole entry): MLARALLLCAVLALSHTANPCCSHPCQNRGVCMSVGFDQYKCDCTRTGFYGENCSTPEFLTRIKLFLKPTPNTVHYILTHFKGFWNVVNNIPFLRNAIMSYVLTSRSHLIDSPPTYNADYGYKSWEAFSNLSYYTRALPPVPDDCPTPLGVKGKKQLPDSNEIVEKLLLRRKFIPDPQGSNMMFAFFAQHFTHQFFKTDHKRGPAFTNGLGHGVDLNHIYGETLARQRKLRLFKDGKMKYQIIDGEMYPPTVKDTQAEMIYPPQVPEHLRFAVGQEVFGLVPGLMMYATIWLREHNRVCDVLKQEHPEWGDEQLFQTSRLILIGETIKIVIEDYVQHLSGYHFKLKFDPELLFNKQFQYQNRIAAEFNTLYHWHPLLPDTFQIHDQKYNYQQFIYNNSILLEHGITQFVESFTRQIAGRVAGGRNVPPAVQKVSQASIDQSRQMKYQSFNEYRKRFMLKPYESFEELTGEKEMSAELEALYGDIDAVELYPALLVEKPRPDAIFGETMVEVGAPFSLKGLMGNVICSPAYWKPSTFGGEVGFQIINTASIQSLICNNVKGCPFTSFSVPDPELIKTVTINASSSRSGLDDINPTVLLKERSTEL
The data set is described as follows: (§3) Inhibition of COX-2 (unknown origin) at 5 uM. The following applies: 5 µM. The gist of the method:
(§4)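 Cell-free COX-2 activity measured with a fluorescent COX inhibitor screening kit, run per the kit instructions. Compounds were tested at 5 µM. Results are given as % inhibition ± SD (n = 3). Celecoxib served as the positive control. Dose-response curves were not run.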

The target in data set [4] is T2, COX-2 (Prostaglandin G/H synthase 2) (Homo sapiens, UniProt P35354).
T2 sequence (P35354 whole entry): T1 sequence (P35354 whole entry)
Described as §3. In a few lines:
as §4

Another data set has as its system HCA-7. The description is as §2. It counts as functional. The gist of the method: as §1
The target in data set [5] is HCA-7 cells (Homo sapiens). Kind of data set: Inhibition of PGE2 production in human HCA-7 cells.

pEC50: −log10 of the molar value. Active and inactive are the calls of the source. The calls are words filed in the database; no cut-off is given here.

On to `Cc1ccc(Nc2nnc(-c3cccc(-c4ccccc4)c3)c3ccccc23)cc1`, for which the pEC50 in data set [1] is 6.27. In data set [2], this molecule returned an inhibition at 1 µM of 84.2%. Moreover, the “inhibition (INH)” value in data set [3] is reported as “Not Active”.

The molecule `CCc1ccc(Nc2nnc(-c3ccc(OC)cc3)c3ccccc23)cc1` showed a pEC50 in data set [1] of 6.03. For the same molecule, in data set [2], testing at 1 µM gave an inhibition of 85%. Also, in data set [3], the “inhibition (INH)” value is “Not Active”.

In the case of `Cc1ccc(Nc2nnc(-c3ccccc3)c3ccccc23)cc1`, in data set [1], the pEC50 is 7.51. Moreover, the inhibition at 1 µM in data set [2] turned out to be 98.9%. Further, the inhibition at 5 µM in data set [4] stood at 23%.

Consider `CCOc1ccc(-c2nnc(Nc3ccc(C)cc3)c3ccccc23)cc1`, for which the pEC50 in data set [1] is 6.24. This molecule also gave an inhibition at 1 µM in data set [2] of 75.3%. The “inhibition (INH)” value in data set [3] is “Not Active”.

Molecule `COc1ccc(Nc2nnc(-c3ccc(C(=O)NCCO)cc3)c3ccccc23)cc1` came in with an inhibition at 1 µM in data set [2] of 39.2%.

In data set [1], `COc1ccc(-c2nnc(N(C)c3ccc(C)cc3)c3ccccc23)cc1` gave a pEC50 of 7.30. Moreover, the inhibition at 1 µM in data set [2] is 87%. Further, the “inhibition (INH)” value in data set [3] is “Not Active”.

In the case of `COc1ccccc1-c1nnc(Nc2ccc(C)cc2)c2ccccc12`, in data set [1], the pEC50 is 6.23. Further, the inhibition at 1 µM in data set [2] amounted to 77.2%. Besides, the “inhibition (INH)” value in data set [3] is “Not Active”.

For the molecule `COc1ccc(-c2nnc(Nc3ccc(OCC(N)=O)cc3)c3ccccc23)cc1`, the inhibition entry in the data set with HCA-7 was “inactive”.

As to `Cc1ccc(Nc2ccc(-c3ccccc3)nn2)cc1`, in data set [2], the inhibition at 1 µM came to 62.5%.

On to `Cc1cccc(Nc2nnc(-c3ccccc3)c3ccccc23)c1`, for which the pEC50 in data set [1] was 6.12. This molecule gave an inhibition at 1 µM in data set [2] of 74.1%. Moreover, the “inhibition (INH)” value in data set [3] is given as “Not Active”.

Take `COc1ccc(N(C)c2nnc(-c3ccccc3)c3ccccc23)cc1`: the pEC50 in data set [1] is 6.66. The inhibition at 1 µM in data set [2] turned out to be 92.4%. This molecule also returned an inhibition at 5 µM in data set [4] of 21.4%.

`COc1ccc(-c2nnc(Nc3cccc(C)c3)c3ccccc23)cc1` showed a pEC50 in data set [1] of 6.19. Moreover, in data set [2], 1 µM produced 87.5% inhibition. In addition, the “inhibition (INH)” value in data set [3] is given as “Not Active”.

Consider `Clc1ccc(-c2csc(Nc3ccc(Oc4ccccc4)cc3)n2)cc1`, for which the pEC50 in data set [1] and in data set [5] was 6.48 each time.

For `COc1ccc(-c2nnc(Nc3ccccc3)c3ccccc23)cc1`, in data set [1], the pEC50 is 7.70. In data set [2], this molecule displayed an inhibition at 1 µM of 97.3%. For the same molecule, the inhibition at 5 µM in data set [4] was 3%.

Take `Cc1ccc(Nc2nnc(-c3ccc(OC(C)C)cc3)c3ccccc23)cc1`: in data set [1], the pEC50 is 6.15. The same molecule registered an inhibition at 1 µM in data set [2] of 76.7%. In addition, the “inhibition (INH)” value in data set [3] was “Not Active”.

In data set [2], `Cc1ccc(Nc2nnc(-c3cncnc3)c3ccccc23)cc1` displayed an inhibition at 1 µM of 15.1%.

The molecule `CCOC(=O)c1ccc(Nc2nnc(-c3ccccc3)c3ccccc23)cc1` had an inhibition at 1 µM in data set [2] of 18.4%.

Consider `NS(=O)(=O)c1ccc(Nc2nnc(-c3ccccc3)c3ccccc23)cc1`, for which, in the data set with HCA-7, the inhibition entry was “inactive”.

Regarding `Oc1ccc(Nc2nnc(-c3ccccc3)c3ccccc23)cc1`, the inhibition at 1 µM in data set [2] stood at 26.7%.

On to `Cc1ccc(Nc2nnc(-c3ccc4c(c3)OCO4)c3ccccc23)cc1`, for which the inhibition at 1 µM in data set [2] was determined as 59%.

In data set [2], `COc1ccc(-c2ccc(Nc3ccc(C)cc3)nn2)cc1` returned an inhibition at 1 µM of 49%.

As for `COc1ccc(-c2nnc(Nc3ccc(Oc4ccccc4)cc3)c3ccccc23)cc1`, the pEC50 in data set [1] was 7.05. In data set [2], this molecule came in with an inhibition at 1 µM of 92.6%. Besides, the “inhibition (INH)” value in data set [3] is reported as “Not Active”.

In the case of `Cc1ccc(Nc2nnc(-c3ccc(N(C)C)cc3)c3ccccc23)cc1`, the pEC50 in data set [1] was 6.38. This molecule displayed an inhibition at 1 µM in data set [2] of 94.4%. The inhibition at 5 µM in data set [4] was determined as 14.2%.

`COc1ccc(-c2nnc(Nc3ccc(C)cc3)c3ccccc23)cc1` had a pEC50 in data set [1] of 7.49. In data set [2], this molecule came in with an inhibition at 1 µM of 98.3%. In data set [3], the “inhibition (INH)” value is reported as “Not Active”.

Consider `c1ccc(Oc2ccc(Nc3nnc(-c4ccccc4)c4ccccc34)cc2)cc1`, for which 1 µM produced 71.2% inhibition in data set [2]. Also, the “inhibition (INH)” value in data set [3] is given as “Not Active”.

On to `Cc1ccc(Nc2nnc(-c3cccc(Cl)c3)c3ccccc23)cc1`, for which the pEC50 in data set [1] is 6.07. Further, the inhibition at 1 µM in data set [2] was 75.2%. Moreover, the “inhibition (INH)” value in data set [3] was “Not Active”.

`COc1cccc(-c2nnc(Nc3ccc(C)cc3)c3ccccc23)c1` registered an inhibition at 1 µM in data set [2] of 62%.

As to `Cc1ccc(Nc2nnc(-c3ccccc3Cl)c3ccccc23)cc1`, the pEC50 in data set [1] is 6.42. The molecule further came in with an inhibition at 1 µM in data set [2] of 97.2%. Moreover, the “inhibition (INH)” value in data set [3] was “Not Active”.

`Clc1cccc(Nc2nnc(-c3ccccc3)c3ccccc23)c1` gave a pEC50 in data set [1] of 6.30. In data set [2], this molecule returned an inhibition at 1 µM of 79.4%. Besides, the inhibition at 5 µM in data set [4] came out at 10.1%.

One may read the pEC50 as the EC50 on a negative log10 scale, so that one unit is a factor of ten. Read a high pEC50 as a small EC50. A word on the inhibition: it is how much of the control response was suppressed.
